The record followed here is ChEMBL document CHEMBL1156172, “Substituted hydrazinecarbothioamide as potent antitubercular agents: synthesis and quantitative structure-activity relationship (QSAR)” (2010).

Each structure is given as a SMILES string. In brackets after ≈: the same amount, converted by molar mass.

For this experiment, the system named is Mycobacterium tuberculosis. The experiment is described as follows: Antituberculosis activity against Mycobacterium tuberculosis H37Rv after 4 weeks by agar slant proportion method. The note with it: for MIC: Mycobacterium tuberculosis, H37Rv, 672 h. It is filed as functional. In outline: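 M. tuberculosis H37Rv inoculated onto drug-containing slants at 105 bacilli per tube, then incubated 4 weeks at 37 °C (proportion method). MIC taken as the lowest concentration of compound giving no visible growth of the inoculated bacilli; reported in μg/mL.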

As usually defined, the MIC is the smallest concentration in the dilution series that meets the test's criterion for growth inhibition. The compound `C/C(=N\NC(=S)Nc1ccc(I)cc1)c1ccc([N+](=O)[O-])cc1` yielded an MIC greater than 12.5 µg/mL. For the compound `C/C(=N\NC(=S)Nc1ccc(Br)cc1)c1ccc(Br)cc1`, the “-logMIC” value was determined as 0.097 and the minimum inhibitory concentration (MIC) was found to be 0.8 µg/mL (≈ 1.87 µM). `C/C(=N\NC(=S)NNc1ccc(C)cc1)c1ccc(Br)cc1` showed a minimal inhibitory concentration (MIC) of 1.56 µg/mL (≈ 4.13 µM).

In the case of `C/C(=N\NC(=S)NNC(=O)c1cccnc1)c1ccc(Br)cc1`, the “-logMIC” value is given as -0.796 and 6.25 µg/mL (≈ 15.9 µM) was the least that counted as inhibitory (MIC). In the case of `C/C(=N\NC(=S)Nc1cccc(Cl)c1Cl)c1ccc([N+](=O)[O-])cc1`, the minimum inhibitory concentration (MIC) is greater than 12.5 µg/mL. Regarding `C/C(=N\NC(=S)Nc1cc(C)ccn1)c1ccc(Br)cc1`, the “-logMIC” value came to 0.398 and the minimum inhibitory concentration (MIC) stood at 0.4 µg/mL (≈ 1.1 µM). With `C/C(=N\NC(=S)Nc1cc(C)ccn1)c1ccc([N+](=O)[O-])cc1`, the “-logMIC” value is reported as -0.494 and the minimal inhibitory concentration (MIC) was determined as 3.12 µg/mL (≈ 9.47 µM).

Turning to `CC(=O)C1(c2ccccc2)CCN(NC(=S)N/N=C(\C)c2ccc(Br)cc2)CC1`, the “-logMIC” value came out at 0.097 and the lowest concentration to inhibit growth (MIC) was 0.8 µg/mL (≈ 1.69 µM).

Take `COc1ccc(NC(=S)N/N=C(\C)c2ccc(Br)cc2)cc1`: the “-logMIC” value is on record as 0.097 and the MIC is 0.8 µg/mL (≈ 2.11 µM). In the case of `C/C(=N\NC(=S)Nc1cccc(Cl)c1Cl)c1ccc(Br)cc1`, the “-logMIC” value is on record as 0.398 and it took 0.4 µg/mL (≈ 0.959 µM) to inhibit growth (MIC). In the case of `COc1ccc(NNC(=S)N/N=C(\C)c2ccc(Br)cc2)cc1`, the “-logMIC” value is reported as -0.193 and the minimal inhibitory concentration (MIC) worked out at 1.56 µg/mL (≈ 3.97 µM). Regarding `C/C(=N\NC(=S)Nc1ccncc1)c1ccc(Br)cc1`, the minimal inhibitory concentration (MIC) is greater than 12.5 µg/mL. `C/C(=N\NC(=S)Nc1ccccc1F)c1ccc(Br)cc1`: it took 3.12 µg/mL (≈ 8.52 µM) to inhibit growth (MIC). As to `C/C(=N\NC(=S)Nc1cccc(C)c1)c1ccc([N+](=O)[O-])cc1`, the minimum inhibitory concentration (MIC) is greater than 12.5 µg/mL. The same measure, in the same setting: in the case of `C/C(=N\NC(=S)NN)c1ccc(Br)cc1` it was greater than 12.5 µg/mL. As to `C/C(=N\NC(=S)Nc1ccccc1[N+](=O)[O-])c1ccc(Br)cc1`, the “-logMIC” value is 0.398 and inhibition of growth (MIC) required 0.4 µg/mL (≈ 1.02 µM). As to `C/C(=N\NC(=S)Nc1ccncc1C)c1ccc(Br)cc1`, the MIC was greater than 12.5 µg/mL. On to `C/C(=N\NC(=S)Nc1ccc(I)cc1)c1ccc(Br)cc1`, for which the “-logMIC” value is 0.097 and the MIC worked out at 0.8 µg/mL (≈ 1.69 µM). The compound `C/C(=N\NC(=S)NN1CCN(c2ccccc2Cl)CC1)c1ccc(Br)cc1` showed a minimal inhibitory concentration (MIC) of 3.12 µg/mL (≈ 6.68 µM). For `C/C(=N\NC(=S)Nc1ccc(Br)cc1)c1ccc([N+](=O)[O-])cc1`, the “-logMIC” value was -0.796 and the MIC was 6.25 µg/mL (≈ 15.9 µM). In the case of `C/C(=N\NC(=S)Nc1ccccc1F)c1ccc([N+](=O)[O-])cc1`, the MIC was greater than 12.5 µg/mL. On the same count and under the same terms, next, `COc1ccc(NC(=S)N/N=C(\C)c2ccc([N+](=O)[O-])cc2)cc1`: greater than 12.5 µg/mL; `CC[C@@H](CO)NCCN[C@@H](CC)CO` [ETHAMBUTOL]: 0.1 µg/mL (≈ 0.489 µM).

Compound `NNC(=O)c1ccncc1` [ISONIAZID] showed a minimum inhibitory concentration (MIC) of 0.02 µg/mL (≈ 0.146 µM). Against the preceding compound, the MIC is about 5-fold lower.
